Source: PubChem BioAssay (Broad Institute)
C2C12 statin = suppression of simvastatin myotoxicity. C2C12 myotubes + simvastatin, ATP luminescence, 48 h; scaled: DMSO 0, geranylgeraniol control 100. rescue of ATP level, % at 7.49 µM. 330,000 tested, 0.78% active. AID 602340;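 active = mean ATP rescue above about 67%, or every replicate alone reaching that limit, limit read from the data, passing the limit was not always enough; inconclusive = no clear call, values can overlap the other calls; inactive = mean under the limit and some replicate under it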;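 note: myotubes were challenged with 10 µM simvastatin during compound exposure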
E-selectin induc = induces E-selectin expression in human endothelial cells | activation, % at 7.58 µM | 260,000 tested, 0.37% active | HUVEC E-selectin immunofluorescence imaging; normalized: neutral wells 0, TNF-alpha wells 100 | P16581;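 active = mean E-selectin-positive cell signal at least 10% of the positive control, reached in at least 60% of replicates, without over 20% cell loss; inconclusive = no rule given, readout overlaps actives, possibly toxicity-flagged; inactive = the rest, including those meeting only one limit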
Target sequence (P16581 whole entry, looked up): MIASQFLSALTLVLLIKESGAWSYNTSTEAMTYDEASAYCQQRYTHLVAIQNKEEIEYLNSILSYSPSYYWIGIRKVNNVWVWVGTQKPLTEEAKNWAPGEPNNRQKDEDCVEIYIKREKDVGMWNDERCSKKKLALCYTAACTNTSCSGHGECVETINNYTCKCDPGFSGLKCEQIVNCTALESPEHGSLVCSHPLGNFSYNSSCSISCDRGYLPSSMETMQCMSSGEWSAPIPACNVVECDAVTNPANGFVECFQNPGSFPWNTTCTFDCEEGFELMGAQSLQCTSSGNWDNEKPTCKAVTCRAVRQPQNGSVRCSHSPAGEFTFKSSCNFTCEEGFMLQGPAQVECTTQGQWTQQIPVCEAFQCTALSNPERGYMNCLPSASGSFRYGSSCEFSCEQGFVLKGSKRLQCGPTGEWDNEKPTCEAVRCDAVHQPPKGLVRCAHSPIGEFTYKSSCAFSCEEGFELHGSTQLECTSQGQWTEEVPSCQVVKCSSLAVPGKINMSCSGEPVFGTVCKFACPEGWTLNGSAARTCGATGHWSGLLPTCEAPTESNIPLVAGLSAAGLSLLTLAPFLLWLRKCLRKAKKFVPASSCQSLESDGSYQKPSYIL
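Test system: HUVEC | Signal: Immunofluorescence imaging | Read-out: Percent E-selectin-positive cells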
DENV2 CPE rescue = DENV2-induced cell death inhibition. DENV2-infected cells, cytopathic effect rescue, plate reader. CPE inhibition, % at 9.99 µM. 350,000 tested, 1.7% active. AID 651640; in the data active = CPE inhibition above about 20%, passing the limit was not always enough; inconclusive = no clear call, values can overlap the other calls; tested in BHK-21 cells;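 note: 0% = median of neutral control wells and 100% = median of positive control wells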
Starred values were filed as active, the others as inactive; ? = inconclusive; · = no result given; ! = repeats disagree. Rows were chosen to be rich in hits. Some 2.2% of all compounds tested hit in one or more screens of this group.

SMILES	C2C12 statin	E-selectin induc	DENV2 CPE rescue
COc1ccc2c3c([nH]c2c1)[C@@H](CO)N(Cc1ccccc1F)CC31CN(C)C1	·	0	-4
CCc1cc(Cn2nc(-c3ccccc3)cc2C(=O)NCCOC)on1	-11	0	17
C[C@@H]1CN([C@H](C)CO)C(=O)c2cc(NS(=O)(=O)c3ccc(Cl)cc3)ccc2O[C@H]1CN(C)S(C)(=O)=O	·	8	·
CC=Cc1ccc2n(c1=O)C[C@H]1[C@H](CO)[C@@H](C(=O)N[C@H](C)c3ccccc3)N(C(=O)c3ccccn3)[C@@H]21 (mixture of isomers)	-19	0	3
COc1ccc(NC(=O)N(C)C[C@H]2Oc3ccc(NS(=O)(=O)c4ccc(F)cc4)cc3CC(=O)N([C@H](C)CO)C[C@@H]2C)cc1	-8	0	-3
C[C@@H]1CN([C@H](C)CO)C(=O)c2cc(C#CCN(C)C)cnc2O[C@@H]1CN(C)C(=O)c1ccc(F)cc1	2	0	?
CCCNC(=O)Nc1ccc2c(c1)C(=O)N(C)[C@H]1CC[C@H](CC(=O)O)O[C@@H]1CO2	-23	0	2
COCc1nc2ccccc2n1Cc1ccccc1	2	·	·
Cc1ccc(-c2noc(CCC(=O)NCC3CCN(Cc4cccc(C)c4)CC3)n2)cc1	87*	·	·
C[C@H](CO)N1C[C@H](C)[C@H](CN(C)C(=O)Nc2ccccc2)Oc2ncc(C#CC(C)(C)O)cc2C1=O	-7	0	26*
COc1cccc(C#Cc2ccc3c(c2)[C@H]2[C@H](CCN2S(=O)(=O)c2cccc(OC)c2)[C@H](CO)N3)c1	·	0	38*
CNC[C@H]1Oc2ccc(NC(=O)C3CCCCC3)cc2CC(=O)N([C@H](C)CO)C[C@H]1C	13	0	-2
N#C/C(=C\c1cccs1)C(=O)Nc1ccccn1	·	3	14
CN(Cc1ccccc1)C(=O)c1nc[nH]c1C(=O)N1CCN(C(=O)OC(C)(C)C)CC1	-3	0	42*
COc1ccc(NC(=O)Nc2cccc3c2O[C@@H](CN(C)C(=O)Nc2c(C)noc2C)[C@H](C)CN([C@@H](C)CO)C3=O)cc1	-11	0	8
C[C@H]1CCCCO[C@H](CN(C)C(=O)c2ccccc2)[C@@H](C)CN([C@@H](C)CO)C(=O)c2cc(NS(=O)(=O)c3cccs3)ccc2O1	1	·	4
C[C@@H]1CN([C@H](C)CO)C(=O)c2cccc(NC(=O)Nc3ccc4c(c3)OCO4)c2O[C@H]1CN(C)C(=O)Nc1ccc(C(F)(F)F)cc1	·	38*	2
COc1ccc(NC(=O)Nc2ccc3c(c2)C(=O)N([C@H](C)CO)C[C@H](C)[C@@H](CN(C)C(=O)C2CCCCC2)OCCCC[C@@H](C)O3)cc1	-8	0	32*
C[C@@H]1CCCCO[C@@H](CN(C)Cc2ccc3c(c2)OCO3)[C@H](C)CN([C@H](C)CO)C(=O)c2cc(NC(=O)Nc3ccccc3)ccc2O1	·	0	-6
CCOC(=O)N/N=C/c1cc(C)n(-c2cccc3ccccc23)c1C	·	1	37*
O=C(Nc1ccccc1)N1CCCCN2[C@H](CO)[C@@H](c3ccc(Br)cc3)[C@H]2C1	39	0	5
CC(C)c1ccc(NC(=O)[C@H](NC(=O)[C@@H]2Cc3ccccc3CN2)c2ccccc2)cc1	·	·	57*
COc1ccc2c3c(n(C)c2c1)[C@H](CO)N(CC1CCOCC1)CC31CCN(CC2CCOCC2)CC1	·	0	13
Cc1ccc(S(=O)(=O)N2CCCCC2)cc1NC(=O)CCCOc1ccccc1	8	0	-8
CN(c1ccccc1C(=O)Nc1ccc2c(c1)OCCO2)S(C)(=O)=O	0	0	·
SMILES	C2C12 statin	E-selectin induc	DENV2 CPE rescue
C[C@@H]1CCCCO[C@H](CN(C)C(=O)C2CCCCC2)[C@@H](C)CN([C@@H](C)CO)C(=O)c2cc(NC(=O)Nc3ccc(C(F)(F)F)cc3)ccc2O1	·	0	0
Cc1ccccc1S(=O)(=O)N1CC(=O)N2[C@@H](CO)[C@H](c3ccc(C#CCN(C)C)cc3)[C@@H]2C1	·	1	14
Cc1sc2nc(SCC(=O)NCc3ccco3)n(Cc3ccccc3)c(=O)c2c1C	114*	·	·
C[C@H]1CN([C@@H](C)CO)C(=O)c2cccc(NS(=O)(=O)c3ccc(Cl)cc3)c2O[C@@H]1CN(C)S(=O)(=O)c1cccs1	·	-3	4
CCCCCCOC(=O)CCc1c(C)nc(N)[nH]c1=O	98*	·	·
COc1cccc2sc(N3CCN(C(=O)c4ccc([N+](=O)[O-])o4)CC3)nc12	47	·	·
CCn1c2ccccc2c2cc(NC(=O)c3ccccc3[N+](=O)[O-])ccc21	·	·	32*
COc1ccc(NC(=S)NC(=O)/C=C/c2ccccc2)cc1	5	-1	38*
NC(=O)c1cc(S(=O)(=O)NCc2ccc(F)cc2)cs1	4	·	4
CO[C@@H]1CN(C)C(=O)c2ccc(NS(=O)(=O)c3cn(C)cn3)cc2OC[C@H](C)NC[C@H]1C	12	0	1
CN(C)C(=O)[C@H]1[C@H](CO)[C@H]2Cn3c(ccc(-c4cccc(F)c4)c3=O)[C@H]2N1C(=O)c1cnccn1	-3	0	30*
O=C(Cc1ccccc1)Nc1ccccc1C(=O)Nc1ccc(C(=O)O)cc1	4	·	2
O=C(C[C@@H]1C=C[C@@H](NC(=O)C2CC2)[C@@H](CO)O1)NCc1ccncc1	-5	0	1
O=S(=O)(c1ccc2c(c1)OCCO2)N1CCN(S(=O)(=O)c2c(F)cc(F)cc2F)CC1	-19	0	-14
CCCNC(=O)[C@@H]1[C@@H](CO)[C@@H]2Cn3c(ccc(C4=CCCCC4)c3=O)[C@@H]2N1C(=O)c1cnccn1	20	0	-1
COc1ccccc1CN1[C@H](CO)[C@H]2c3ccccc3N(C(=O)c3ccncc3)C[C@H]21	5	1	95*
Clc1ccc(C2=NCCn3nc4ccccc4c32)cc1	12	0	?
COC(=O)C[C@H]1CC[C@@H]2[C@@H](COc3ccc(NS(C)(=O)=O)cc3C(=O)N2C)O1	-22	0	-3
COc1cccc(NC(=O)C2C3C=CC4(O3)C2C(=O)N(CCCN2CCCCC2)C4C(=O)NC2CCCCC2)c1 (configuration not stated)	-6	29*	5
